ABCG2 inh: ABCG2 efflux pump inhibitors, primary screen, multiplex with ABCB1, IgMXP3 cells, flow cytometry. JC-1 efflux. Broad substrate specificity ATP-binding cassette transporter ABCG2 (Homo sapiens), Q9UNQ0. AID 1325, 2008. inhibition, % at 6.6 µM. actives 0.1% (n = 190,000);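 active = inhibition above 80%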;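 also: 0% = DMSO and 100% = nicardipine control wells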
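Test system: IgMXP3 (ABCG2) plus far-red-tagged CCRF-Adr (ABCB1) cells / Amount: 3 million cells/mL in well / Reagent: JC-1 transporter substrate / Timing: 10 min compound exposure, 25 °C / Signal: flow cytometry, 530 nm JC-1 signal / Read-out: percent efflux inhibition, scaled nicardipine 100% to DMSO 0% / Benchmarks: nicardipine as high control, DMSO as low control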
p97 inhibitor: inhibitors of human p97 ATPase, primary screen, biochemical. recombinant p97 ATPase, Kinase-Glo ATP luminescence, 3 h. inhibition, % at 8 µM. actives 0.42% (n = 220,000); in the data active = inhibition above about 15%;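 also: 0% = DMSO vehicle and 100% = wells lacking enzyme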
Target sequence (P55072 whole entry, looked up): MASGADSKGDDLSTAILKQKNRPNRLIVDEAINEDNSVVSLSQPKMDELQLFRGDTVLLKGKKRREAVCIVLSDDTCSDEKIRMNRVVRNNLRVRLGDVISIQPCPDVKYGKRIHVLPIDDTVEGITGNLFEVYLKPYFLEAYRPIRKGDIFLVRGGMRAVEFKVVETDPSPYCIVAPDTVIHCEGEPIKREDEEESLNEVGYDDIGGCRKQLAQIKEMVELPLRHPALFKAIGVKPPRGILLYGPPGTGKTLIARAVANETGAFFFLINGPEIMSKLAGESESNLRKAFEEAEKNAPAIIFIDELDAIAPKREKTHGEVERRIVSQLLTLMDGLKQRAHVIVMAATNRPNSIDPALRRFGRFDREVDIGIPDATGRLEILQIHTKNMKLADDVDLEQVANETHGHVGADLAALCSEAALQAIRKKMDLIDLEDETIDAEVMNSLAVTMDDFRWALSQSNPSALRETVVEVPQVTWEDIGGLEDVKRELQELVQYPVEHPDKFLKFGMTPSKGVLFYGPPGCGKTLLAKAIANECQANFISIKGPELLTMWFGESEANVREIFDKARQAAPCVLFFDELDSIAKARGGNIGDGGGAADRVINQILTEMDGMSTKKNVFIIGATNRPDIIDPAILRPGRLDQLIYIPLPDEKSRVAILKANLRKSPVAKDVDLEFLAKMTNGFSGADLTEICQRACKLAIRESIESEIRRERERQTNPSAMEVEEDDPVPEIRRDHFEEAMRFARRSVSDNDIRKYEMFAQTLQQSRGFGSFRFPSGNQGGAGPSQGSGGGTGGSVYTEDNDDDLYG
Rad51 HR inh: human RAD51 strand exchange inhibitors, primary screen, biochemical, fluorescence; DNA repair protein RAD51 homolog 1 (Homo sapiens), Q06609; hRad51 DNA strand exchange, fluorescence dequenching; inhibition, % at 10 µM; actives 0.085% (n = 200,000);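 active = inhibition above 40% at the single screening dose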;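 also: 0% = DMSO control wells and 100% = blanks with heterologous ssDNA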
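Test system – preformed human Rad51 ssDNA filaments · Reagent – Donor/quencher-labelled 47-bp dsDNA substrate · Incubation – 37 °C 15-min filament assembly, 30-min compound preincubation, 15-min exchange · Signal – FRET fluorescence dequenching, excitation 485 nm, emission 520 nm · Read-out – percent inhibition from fluorescence, normalised to plate control and blank means · Benchmarks – plate control and blank wells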
HSV replic up: enhancers of HSV replication in host cells, fold increase, host cell viability | HSV replication augmentation in cells | maximum fold increase | actives 0.005% (n = 220,000) | AID 1956, 2009; in the data active = maximum fold increase above about 1.5; inconclusive = no clear call, values can overlap the other calls; tested in PC3 cells
ABCB1 inh: ABCB1 efflux pump inhibitors, primary screen, cell-based, multiplex, flow cytometry, ABCG2 counter-screen; CCRF-Adr cells, JC-1 efflux; AID 1326, 2008; ATP-dependent translocase ABCB1 (Homo sapiens), P08183; actives 0.067% (n = 190,000); inhibition, % at 6.6 µM; in the data active = inhibition above about 40%;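 also: 0% = vehicle and 100% = reference inhibitor; higher value means more JC-1 retained so stronger ABCB1 efflux block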
ABCB6 inh 2: ABCB6 transporter inhibitors, primary screen, K562-ABCB6 cells, flow cytometry, MLPCN library. ATP-binding cassette sub-family B member 6 (Homo sapiens), Q9NP58. K562-ABCB6 porphyrin accumulation, 1 h; hits give low values. fluorescence ratio to DMSO, % at 10 µM. actives 0.19% (n = 360,000). AID 602162, 2011;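 active = fluorescence ratio to DMSO below 75%, the collection mean minus 3 SD; inconclusive = too few cells collected in the well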;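 also: signal is porphyrin accumulated inside mitochondria; 100% equals median channel fluorescence of DMSO control wells; lower ratio means ABCB6 inhibition with less porphyrin fluorescence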
ABCB1 confirm: ABCB1 efflux pump inhibitors, confirmation, cell-based, single point, ABCG2 counter-screen. shares compounds with ABCG2 inh. CCRF-Adr cells, JC-1 efflux, flow cytometry. inhibition, % at 6.6 µM. actives 7% (n = 270). AID 1451, 2008;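 active = inhibition of pump activity above 50%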;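 also: 0% = DMSO and 100% = nicardipine full pump inhibition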
ABCG2 confirm: ABCG2 efflux pump inhibitors, confirmation, single point, IgMXP3 cells, ABCB1 counter-screen paired. shares compounds with ABCG2 inh. JC-1 efflux, flow cytometry. inhibition, % at 6.6 µM. actives 6% (n = 270). AID 1453, 2008;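 active = inhibition above 50%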;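 also: 0% = DMSO wells and 100% = nicardipine pump inhibitor wells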
IgMXP3 autofluor: compound autofluorescence in ABCG2-expressing IgMXP3 cells, confirmation, artefact control for ABC transporter inhibitor project, cell-based, 488/530 nm, flow cytometry. actives 30% (n = 270). compound autofluorescence 488/530 nm; hits give high values. shares compounds with ABCG2 inh. fluorescence at 6.6 µM;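 active = fluorescence in ABCG2-expressing cells above the plate's control-well mean plus 3 SD, cut at about 15 in these data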;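 also: median cell fluorescence with compound minus that of DMSO-treated control cells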
CCRF-Adr fluor: compound autofluorescence in ABCB1-expressing CCRF-Adr cells, confirmation, artefact control for ABC transporter inhibitor project, cell-based, 488/530 nm, flow cytometry. shares compounds with ABCG2 inh. compound autofluorescence 488/530 nm; hits give high values. fluorescence at 6.6 µM. actives 30% (n = 270). AID 1483, 2009;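 active = fluorescence beyond the plate control mean plus 3 SD, with a fluorescence-to-maximum score over 2, cut at about 25 in these data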
p97 confirm: p97 ATPase inhibitors, retest, confirmation, biochemical | shares compounds with p97 inhibitor | recombinant p97 ATPase, Kinase-Glo ATP luminescence | actives 44% (n = 760) | inhibition, % at 8 µM;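 active = percent inhibition of p97 ATPase above a set limit, the primary screen's mean plus 3 SD, cut at about 15% in these data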;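 also: 0% = DMSO wells and 100% = wells lacking p97 protein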
* hit, by the source's call; i = inactive; ? = inconclusive; · = not tested or not shown. An excerpt weighted towards active compounds, which were near 0.55% of everything screened.

SMILES	ABCG2 inh	p97 inhibitor	Rad51 HR inh	HSV replic up	ABCB1 inh	ABCB6 inh 2	others
CC(C)=CCC12CN3CCN(CC(C3)C1=O)C2	107*	-4	3	i	4	102	ABCB1 confirm=-3;ABCG2 confirm=7;IgMXP3 autofluor=2.8;CCRF-Adr fluor=19
Cc1ccccc1N1C(=O)NC(=O)/C(=C\c2ccc3c(c2)CCCN3Cc2ccccc2)C1=O	5	2	-251	i	5	163
N[C@@H](Cc1c[nH]c2ccccc12)c1nnc(SCc2ccc(Cl)cc2)o1	0	-3	-2	i	0	71*
CCOC(=O)c1cc2c(cn1)[C@@H](CCO)NC2	·	·	·	·	·	101
CC(C)OC(=O)c1c(N)n(CC2CCCO2)c2nc3ccccc3nc12 (stereo unspecified)	8	26*	0	i	2	99	p97 confirm=0
O=P(OCC(F)(F)C(F)F)(N1CCOCC1)N1CCOCC1	1	2	89*	i	0	94
COC(=O)c1nc(-c2ccc3c(n2)C(=O)C(N)=C(OC)C3=O)c(N)c(-c2ccc(OC)c(OC)c2O)c1C	·	17*	0	i	·	105	p97 confirm=34*
CCCCCn1c(N)c(C(=O)NCCN2CCOCC2)c2nc3ccccc3nc21	8	-10	-2	i	1	108
CC(=O)N1CCC2(CC1)CC(=O)c1cc(OCC(=O)N3CCC4(CC3)OCCO4)ccc1O2	0	7	5	i	0	96
COc1cc2c(c(OC)c1OC)-c1ccc(SC)c(=O)cc1C(N)CC2 (stereo unspecified)	·	·	·	·	·	98
CCN1CCN(c2ccc(N)c(C)c2)CC1	-1	3	-3	i	0	98
Fc1ccccc1CNCCc1c[nH]c2ccccc12	·	·	·	·	·	100
OC(c1ccccc1)(c1ccc(Cl)cc1)C1CN2CCC1CC2 (stereo unspecified)	·	16*	-2	i	·	91	p97 confirm=10
C#CCN1C(=O)S/C(=C\c2ccc(N3CCOCC3)cc2C)C1=O	8	-4	-127	i	2	99
O=C(NCCN1CCOCC1)c1ccc(Cl)nc1	·	3	40*	i	·	93
O=C1NC(=S)NC(=O)C1=Cc1ccc2c(c1)CCN2CCCCl	·	18*	-41	i	·	101
COc1cccc(N(C(C)=O)C2=NCCCS2)c1	·	·	·	·	·	101
